The target in assay [1] is T1, Substance-K receptor (Homo sapiens, UniProt P21452).
T1 sequence (P21452 whole entry): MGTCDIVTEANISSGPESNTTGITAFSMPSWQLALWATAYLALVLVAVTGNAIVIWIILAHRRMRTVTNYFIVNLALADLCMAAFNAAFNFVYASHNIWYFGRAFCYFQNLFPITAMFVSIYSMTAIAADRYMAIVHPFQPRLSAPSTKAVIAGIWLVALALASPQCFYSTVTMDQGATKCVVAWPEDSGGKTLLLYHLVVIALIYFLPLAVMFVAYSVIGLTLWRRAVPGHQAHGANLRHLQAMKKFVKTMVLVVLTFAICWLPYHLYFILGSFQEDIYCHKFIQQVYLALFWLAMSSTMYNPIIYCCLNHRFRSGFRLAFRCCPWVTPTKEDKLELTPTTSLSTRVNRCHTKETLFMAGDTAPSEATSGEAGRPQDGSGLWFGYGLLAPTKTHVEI
Description: Binding affinity to the NK2 receptor assayed by displacement of [125I]-Neurokinin A. In short, it runs like this:
(§1)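 Cloned human NK2 or NK3 receptors stably expressed in CHO cells. Radioligand displacement with [125I]neurokinin A for NK2 and [125I]Bolton-Hunter labeled eledoisin for NK3; IC50 reported.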
Background: Displacement assays read how much labelled ligand stays bound in the presence of the test substance.

In assay [2] the target is Substance-P receptor (Homo sapiens, UniProt P25103). Briefly: Binding affinity towards cloned neurokinin 1 receptor, based on the displacement of [125I]-labeled substance P.
Chain of Substance-P receptor (P25103 whole entry): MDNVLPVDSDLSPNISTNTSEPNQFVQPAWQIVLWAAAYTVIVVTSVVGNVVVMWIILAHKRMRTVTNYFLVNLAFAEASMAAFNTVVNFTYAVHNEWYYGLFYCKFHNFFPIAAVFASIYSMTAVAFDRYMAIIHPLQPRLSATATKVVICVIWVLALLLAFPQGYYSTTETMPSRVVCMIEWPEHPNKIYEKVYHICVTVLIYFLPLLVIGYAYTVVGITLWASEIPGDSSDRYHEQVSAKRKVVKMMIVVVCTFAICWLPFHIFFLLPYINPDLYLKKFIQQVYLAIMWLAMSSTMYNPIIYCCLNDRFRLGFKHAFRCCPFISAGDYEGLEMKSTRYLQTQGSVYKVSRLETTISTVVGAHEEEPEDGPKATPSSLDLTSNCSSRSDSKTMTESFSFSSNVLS
In assay [3] the target is T2, Neuromedin-K receptor (Homo sapiens, UniProt P29371).
T2 sequence (P29371 whole entry): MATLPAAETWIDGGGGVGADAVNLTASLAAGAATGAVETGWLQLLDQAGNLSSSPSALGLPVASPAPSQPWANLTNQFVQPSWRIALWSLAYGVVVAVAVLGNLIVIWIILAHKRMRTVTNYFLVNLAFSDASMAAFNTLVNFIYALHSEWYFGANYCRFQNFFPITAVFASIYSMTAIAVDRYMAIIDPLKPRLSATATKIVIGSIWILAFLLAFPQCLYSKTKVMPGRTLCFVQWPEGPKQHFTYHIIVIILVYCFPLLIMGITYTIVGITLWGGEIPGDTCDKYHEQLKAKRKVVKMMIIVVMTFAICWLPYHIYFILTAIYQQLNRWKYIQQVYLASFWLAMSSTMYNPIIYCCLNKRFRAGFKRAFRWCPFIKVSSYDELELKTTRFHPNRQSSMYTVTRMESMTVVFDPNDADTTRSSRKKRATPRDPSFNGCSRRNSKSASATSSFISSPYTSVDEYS
Description: Affinity to NK3 receptors assayed by displacement of [125I]-Bolton-Hunter labeled eledoisin radioligand. In short, it runs like this: as §1

The species entered for assay [4] is Cavia porcellus. Briefly: Inhibitory dose against substance P induced extravasation in the guinea pig. To be noted: read-out: ID50.
The species entered for assay [5] is Cavia porcellus. Briefly: animal or person. To be noted: po, read-out: Inhibition.

As for `CC(=O)N[C@@H](Cc1ccccc1)C(=O)OCc1cc(C)cc(C)c1`, the IC50 in assay [1] was more than 5 µM; in assay [2] it was 0.433 µM; in assay [3] it was more than 5 µM.
For the compound `O=C(N[C@@H](Cc1c[nH]c2ccccc12)C(=O)OCc1ccc(C(F)(F)F)cc1)c1ccccc1`, the values for the IC50 in assay [1], in assay [2] and in assay [3] were more than 5 µM, 2.15 µM and more than 5 µM, respectively.
Consider `COC(=O)N[C@@H](Cc1c[nH]c2ccccc12)C(=O)OCc1cc(C)cc(C)c1`, for which the values for the IC50 in assay [1], in assay [2] and in assay [3] were more than 5 µM, 0.087 µM and more than 5 µM, respectively.
Turning to `Cc1cc(C)cc(COC(=O)[C@H](Cc2c[nH]c3ccccc23)N(C)C)c1`, the IC50 in assay [1] and in assay [3] was more than 5 µM throughout.
Regarding `CC(=O)N[C@@H](Cc1cccc2ccccc12)C(=O)OCc1cc(C)cc(C)c1`, the figures for the IC50 in assay [1], in assay [2] and in assay [3] were more than 5 µM, 0.153 µM and more than 5 µM, respectively.
In the case of `CNC(=O)N[C@@H](Cc1c[nH]c2ccccc12)C(=O)OCc1cc(C)cc(C)c1`, the IC50 in assay [1] is more than 5 µM; in assay [2] it was 0.103 µM; in assay [3], more than 5 µM.
Consider `O=C(N[C@@H](Cc1c[nH]c2ccccc12)C(=O)OCc1ccccc1Cl)c1ccccc1`, for which the concentration for half-maximal inhibition (IC50) in assay [1] and in assay [3] was more than 5 µM throughout.
Turning to `COc1cccc(COC(=O)[C@H](Cc2c[nH]c3ccccc23)NC(=O)c2ccccc2)c1`, the IC50 in assay [1] is more than 5 µM; in assay [2], 0.76 µM; in assay [3], more than 5 µM.
On to `COc1ccccc1COC(=O)[C@H](Cc1c[nH]c2ccccc12)NC(=O)OC(C)(C)C`, for which the IC50 in assay [1] and in assay [3] was more than 5 µM each time.
With `Cc1cc(C)cc(COC(=O)[C@H](Cc2c[nH]c3ccccc23)NC(=O)OC(C)(C)C)c1`, the IC50 in assay [1] and in assay [3] was more than 5 µM each time.
On to `O=C(N[C@@H](Cc1c[nH]c2ccccc12)C(=O)OCc1cccc(C(F)(F)F)c1)c1ccccc1`, for which the values for the 50% inhibitory concentration (IC50) in assay [1], in assay [2] and in assay [3] were more than 5 µM, 0.062 µM and more than 5 µM, respectively.
On to `CCN[C@@H](Cc1c[nH]c2ccccc12)C(=O)OCc1ccccc1`, for which the 50% inhibitory concentration (IC50) in assay [1] and in assay [3] was more than 5 µM each time.
As to `Cc1cc(C)cc(COC(=O)[C@H](Cc2c[nH]c3ccccc23)NC(=O)c2ccccc2)c1`, the half-maximal inhibitory concentration (IC50) in assay [1] was more than 5 µM; in assay [2], 0.022 µM; in assay [3], more than 5 µM.
`N[C@@H](Cc1c[nH]c2ccccc12)C(=O)OCc1ccccc1`: the IC50 in assay [1] and in assay [3] was more than 5 µM each time.
For the compound `Cc1cc(C)cc(COC(=O)[C@@H](N)Cc2c[nH]c3ccccc23)c1`, the IC50 in assay [1] and in assay [3] was more than 5 µM throughout.
Consider `O=C(N[C@@H](Cc1c[nH]c2ccccc12)C(=O)OCc1ccc(Cl)cc1)c1ccccc1`, for which the figures for the IC50 in assay [1], in assay [2] and in assay [3] were more than 5 µM, 0.243 µM and more than 5 µM, respectively.
Consider `COc1ccccc1COC(=O)[C@H](Cc1c[nH]c2ccccc12)NC(=O)c1ccccc1`, for which the results for the half-maximal inhibitory concentration (IC50) in assay [1], in assay [2] and in assay [3] were more than 5 µM, more than 0.1 µM and more than 5 µM, respectively.
Consider `O=C(N[C@@H](Cc1c[nH]c2ccccc12)C(=O)OCc1cccc(Cl)c1)c1ccccc1`, for which the values for the IC50 in assay [1], in assay [2] and in assay [3] were more than 5 µM, 1.05 µM and more than 5 µM, respectively.
For the compound `CC(=O)N[C@@H](Cc1ccc2ccccc2c1)C(=O)OCc1cc(C)cc(C)c1`, the IC50 in assay [1] is more than 5 µM; in assay [2] it was 0.138 µM; in assay [3], more than 5 µM.
For `O=C(N[C@@H](Cc1c[nH]c2ccccc12)C(=O)OCc1ccccc1C(F)(F)F)c1ccccc1`, the figures for the IC50 in assay [1], in assay [2] and in assay [3] were more than 5 µM, 0.183 µM and more than 5 µM, respectively.
As to `Cc1cc(C)cc(COC(=O)[C@H](Cc2c[nH]c3ccccc23)[N+](C)(C)C)c1`, the half-inhibitory concentration (IC50) in assay [1] and in assay [3] was more than 5 µM each time.
As for `O=C(N[C@@H](Cc1c[nH]c2ccccc12)C(=O)OCc1cc(C(F)(F)F)cc(C(F)(F)F)c1)c1ccccc1`, the IC50 was more than 5 µM in assay [1], 0.0027 µM in assay [2] and more than 5 µM in assay [3].
As for `COc1ccc(COC(=O)[C@H](Cc2c[nH]c3ccccc23)NC(=O)c2ccccc2)cc1`, the IC50 in assay [1] is more than 5 µM; in assay [2], 5.5 µM; in assay [3] it was more than 5 µM.
`CC(C)(C)OC(=O)N[C@@H](Cc1c[nH]c2ccccc12)C(=O)OCc1ccccc1`: the concentration for half-maximal inhibition (IC50) in assay [1] and in assay [3] was more than 5 µM each time.
Regarding `CC(=O)N[C@@H](Cc1ccc(Cl)c(Cl)c1)C(=O)OCc1cc(C)cc(C)c1` (racemic), the IC50 in assay [1] is more than 5 µM; in assay [2], 0.03 µM; in assay [3], more than 5 µM.
In the case of `CC(=O)N[C@@H](Cc1n[nH]c2ccccc12)C(=O)OCc1cc(C(F)(F)F)cc(C(F)(F)F)c1` (racemic), the IC50 in assay [1] is more than 5 µM; in assay [2], 0.197 µM; in assay [3], more than 5 µM.
With `CC(=O)N[C@@H](Cc1csc2ccccc12)C(=O)OCc1cc(C(F)(F)F)cc(C(F)(F)F)c1` (racemic) [L-709400], the values for the IC50 in assay [1], in assay [2] and in assay [3] were more than 5 µM, 0.008 µM and more than 5 µM, respectively.
`Cc1cc(C)cc(COC(=O)C(Cc2c[nH]c3ccccc23)NC(=O)c2ccccc2)c1` (single isomer, unassigned): the IC50 in assay [1] and in assay [3] was more than 5 µM each time.
With `CC(=O)N[C@@H](Cc1c[nH]c2ccccc12)C(=O)OCc1cc(C)cc(C)c1` [L-708568], the IC50 in assay [1] and in assay [3] was more than 5 µM each time.
As to `CC(=O)N[C@@H](Cc1c[nH]c2ccccc12)C(=O)OCc1cc(C(F)(F)F)cc(C(F)(F)F)c1` [L-732138], in assay [4], the ED50 was 8 mg/kg. Also, the concentration for half-maximal inhibition (IC50) in assay [1] and in assay [3] was more than 5 µM in each case. Moreover, the inhibition in vivo at 30 mg/kg in assay [5] is 22%.

By IC50 is commonly meant the concentration at which inhibition is half-maximal. Low readings indicate higher potency, high ones lower potency.

The record behind these values is ChEMBL document CHEMBL1127818, “Identification of L-tryptophan derivatives with potent and selective antagonist activity at the NK1 receptor” (J Med Chem, 1994).
